Laboratory results: ChEMBL document CHEMBL1165893, “Synthesis, anticancer and antioxidant activities of 7-methoxyisoflavanone and 2,3-diarylchromanones” (Eur J Med Chem, 2010)
The source made the active and inactive calls. The calls are words filed in the database; no cut-off is given here.

Assays:
[1] = Antioxidant activity assessed as free radical scavenging activity by lipid peroxidation assay; assay type: functional
In short: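 Lipid peroxidation system initiated with 400 mM FeCl3 and 200 mM L-ascorbic acid (stock levels as printed). Test compound added at several concentrations; control without compound. Incubated 37 °C, 60 min. Stopped with 0.25 N HCl / 1.5% TCA / 0.375% thiobarbituric acid, boiled 15 min, cooled, centrifuged. Absorbance read at 532 nm; percent inhibition versus control used to derive EC50.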

HL-60 [2] = assay: Cytotoxicity against human HL60 cells after 5 days by MTT assay; assay type: functional; conditions: HL-60, 120 h
[3] = Cytotoxicity against human PBMC cells after 5 days by MTT assay; assay type: cell-based
In short: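 Cells seeded at 3 × 10^5 cells/mL in 96-well plates and kept at 37 °C in humidified 5% CO2 with test compound for 5 days. PBMC came from healthy donors. Viability read by MTT; CC50 calculated. Mean ± SD of three independent experiments, Student t-test.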

HL-60 [4] = assay: Induction of apoptosis in human HL60 cells assessed as fragmentation of DNA after 48 hrs by electrophoresis; assay type: functional, cell-based
In short: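 HL60 cells exposed to test compound alongside untreated control. After 48 h, DNA extracted, run on 0.8% agarose gel with ethidium bromide, and fragmentation pattern imaged.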

HL-60 [5] = assay: Induction of apoptosis in human HL60 cells after 48 hrs using annexin V-propidium iodide staining by FACS analysis; assay type: functional, cell-based
In short: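 HL60 cells incubated with test compound at a concentration set from its CC50. Stained with FITC-Annexin V and analysed by flow cytometry, with treated-cell fluorescence compared against control cells.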

Row | Compound | EC50 [1] [µM] | CC50 (HL-60 [2]) [µM] | CC50 at 120 h [3] [mM] | Activity (HL-60 [4]) | Activity (HL-60 [5])
1 | COc1ccc2c(c1)OC(c1cccc([N+](=O)[O-])c1)C(c1ccccc1)C2=O (centres undefined) | 130 | > 2500 | > 2.5 | Active | –
2 | CCOc1ccc2c(c1)OC(c1ccccc1)C(c1ccccc1)C2=O (centres undefined) | 877 | > 2500 | > 2.5 | Active | –
3 | CCOc1ccc2c(c1)OC(c1cccc([N+](=O)[O-])c1)C(c1ccccc1)C2=O (centres undefined) | 193 | > 2500 | > 2.5 | Active | –
4 | COc1ccc2cc3[n+](cc2c1OC)CCc1cc2c(cc1-3)OCO2 | – | – | – | – | Active
5 | COc1ccc2c(c1)OC(c1ccc(Cl)cc1)C(c1ccccc1)C2=O (centres undefined) | 165 | 2410 | > 2.5 | Active | –
6 | O=C1O[C@H]([C@@H](O)CO)C(O)=C1O [ASCORBIC ACID] | 754 | – | – | – | –
7 | COc1ccc2c(c1)OCC(c1ccccc1)C2=O (centres undefined) | 965 | 82.6 | 0.521 | Active | –
8 | CCOc1ccc2c(c1)OC(c1ccc([N+](=O)[O-])cc1)C(c1ccccc1)C2=O (centres undefined) | > 2500 | 203 | 1.36 | Active | –
9 | COc1ccc2c(c1)OC(c1ccc([N+](=O)[O-])cc1)C(c1ccccc1)C2=O (centres undefined) | > 2500 | 73.2 | 0.595 | Active | –
10 | O=c1[nH]cc(F)c(=O)[nH]1 [FLUOROURACIL] | – | 0.07 | – | – | –
11 | CCOc1ccc2c(c1)OC(c1ccc(Cl)cc1)C(c1ccccc1)C2=O (centres undefined) | 578 | 514 | > 2.5 | Active | –
12 | COc1ccc2c(c1)OC(c1ccccc1)C(c1ccccc1)C2=O (centres undefined) | 500 | 2330 | > 2.5 | Active | –
